Laboratory results as given in ChEMBL document CHEMBL1833957, “P1-substituted symmetry-based human immunodeficiency virus protease inhibitors with potent antiviral activity against drug-resistant viruses” (J Med Chem, 2011).

What was measured:
[1] = tested on: Human immunodeficiency virus 1; experiment: Antiviral activity against wild type HIV1 pNL4-3 infected in human MT4 cells assessed as inhibition of virus-induced cell death after 5 days by MTT assay in presence of 50% human serum; assay type: functional, organism-based; conditions: Human immunodeficiency virus 1, pNL4-3, MT4, 120 h
[2] = tested on: Human immunodeficiency virus 1; experiment: Antiviral activity against HIV1 A17 harboring protease L10F, V32I, M46I, I47V, Q58E and I84V mutant infected in human MT4 cells assessed as inhibition of virus-induced cell death after 5 days by MTT assay relative to wild type HIV1 pNL4-3; assay type: functional
[3] = tested on: Human immunodeficiency virus 1; experiment: Antiviral activity against HIV1 B26 harboring protease L33F, K45I, M46I, I50V, A71V and V82F mutant infected in human MT4 cells assessed as inhibition of virus-induced cell death after 5 days by MTT assay relative to wild type HIV1 pNL4-3; assay type: functional
[4] = tested on: Human immunodeficiency virus 1; experiment: Antiviral activity against wild type HIV1 pNL4-3 infected in human MT4 cells assessed as inhibition of virus-induced cell death after 5 days by MTT assay; assay type: functional, organism-based; conditions: Human immunodeficiency virus 1, pNL4-3, MT4, 120 h
In short: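 EC50 measured against wild-type virus in MT-4 cells, with no human serum added.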

[5] = tested on: Human immunodeficiency virus 1; experiment: Antiviral activity against HIV1 isolate 1 harboring protease L10I, E35D, N37D, M46I, I54V, G57R, L63P, A71V, T74P, I84V, L90M, I93L mutant infected in human MT4 cells assessed as inhibition of virus-induced cell death after 5 days by MTT assay relative to wild type HIV1 pNL4-3; assay type: functional
[6] = tested on: Human immunodeficiency virus 1; experiment: Antiviral activity against HIV1 harboring protease L10I, I13V, G16A, Q18H, L33F, N37D, M46I, I54V, G57R, Q61H,I62V, L63P, A71L, I72T, L76V, V77I, V82A, N88G, L90M, I93L mutant infected in human MT4 cells assessed as inhibition of virus-induced cell death after 5 days by MTT assay relative to wild type HIV1 pNL4-3; assay type: functional
[7] = Oral bioavailability in rat at 5 mg/kg; assay type: ADME, organism-based; conditions: in vivo
[8] = Cmax in rat at 5 mg/kg, po; assay type: ADME, organism-based; design: dose 5 mg/kg, route oral; conditions: in vivo
In short: (§1)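 Rats given a single 5 mg/kg oral dose with no ritonavir. Plasma Cmax is reported in μg/mL and AUC in μg h/mL.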

[9] = AUC in rat at 5 mg/kg, po; assay type: ADME, organism-based; design: dose 5 mg/kg, route oral; conditions: plasma; in short: as §1
[10] = Oral bioavailability in rat at 5 mg/kg co-administered with 5 mg/kg of CYP3A4 inhibitor ritonavir relative to iv dose without ritonavir co-administration; assay type: ADME, organism-based; conditions: in vivo
In short: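 Rats given 5 mg/kg orally with 5 mg/kg ritonavir. Bioavailability (%) is calculated against an IV dose given without ritonavir.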

[11] = Cmax in rat at 5 mg/kg, po co-administered with 5 mg/kg of CYP3A4 inhibitor ritonavir; assay type: ADME, organism-based; design: dose 5 mg/kg, route oral; conditions: in vivo
In short: (§2)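 Rats given 5 mg/kg orally together with 5 mg/kg ritonavir. Plasma Cmax is reported in μg/mL and AUC in μg h/mL.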

[12] = AUC in rat at 5 mg/kg, po co-administered with 5 mg/kg of CYP3A4 inhibitor ritonavir; assay type: ADME, organism-based; conditions: plasma; in short: as §2

| Compound | EC50 [1] [nM] | fold change (FC) [2] | fold change (FC) [3] | EC50 [4] [nM] | fold change (FC) [5] | fold change (FC) [6] | bioavailability [7] [%] | Cmax [8] [ng/mL] | AUC [9] [ng·h/mL] | bioavailability [10] [%] | Cmax [11] [ng/mL] | AUC [12] [ng·h/mL] |
| --- | --- | --- | --- | --- | --- | --- | --- | --- | --- | --- | --- | --- |
| COC(=O)N[C@H](C(=O)N[C@@H](Cc1ccccc1)C[C@H](O)[C@H](Cc1ccc(-c2ccncc2)cc1)NC(=O)[C@@H](NC(=O)OC)C(C)(C)C)C(C)(C)C | 34 | 2 | 3 | 13 | – | – | – | – | – | – | – | – |
| COC(=O)N[C@H](C(=O)N[C@@H](Cc1ccccc1)C[C@H](O)[C@H](Cc1ccc(-c2ccc(F)nc2)cc1)NC(=O)[C@@H](NC(=O)OC)C(C)(C)C)C(C)(C)C | 14 | 12 | 14 | 3 | 58 | 7 | – | – | – | – | – | – |
| COC(=O)N[C@H](C(=O)N[C@@H](Cc1ccccc1)C[C@H](O)[C@H](Cc1ccc(-c2ccnc(F)c2)cc1)NC(=O)[C@@H](NC(=O)OC)C(C)(C)C)C(C)(C)C | 7 | 10 | 10 | 2 | 30 | 2 | – | – | – | – | – | – |
| COC(=O)N[C@H](C(=O)N[C@@H](Cc1ccccc1)C[C@H](O)[C@H](Cc1ccc(-c2ccc(C#N)nc2)cc1)NC(=O)[C@@H](NC(=O)OC)C(C)(C)C)C(C)(C)C | 23 | 8 | 12 | 6 | 16 | 3 | – | – | – | – | – | – |
| COC(=O)N[C@H](C(=O)N[C@@H](Cc1ccccc1)C[C@H](O)[C@H](Cc1ccc(-c2ccc(CO)nc2)cc1)NC(=O)[C@@H](NC(=O)OC)C(C)(C)C)C(C)(C)C | 45 | 0.2 | 0.6 | 14 | 12 | 2 | – | – | – | – | – | – |
| COC(=O)N[C@H](C(=O)N[C@@H](Cc1ccccc1)C[C@H](O)[C@H](Cc1ccc(-c2cnccn2)cc1)NC(=O)[C@@H](NC(=O)OC)C(C)(C)C)C(C)(C)C | 151 | 7 | 4 | 54 | – | – | – | – | – | – | – | – |
| COC(=O)N[C@H](C(=O)N[C@@H](Cc1ccccc1)C[C@H](O)[C@H](Cc1ccc(-c2cncnc2)cc1)NC(=O)[C@@H](NC(=O)OC)C(C)(C)C)C(C)(C)C | 58 | 41 | 74 | 2 | – | – | – | – | – | – | – | – |
| COC(=O)N[C@H](C(=O)N[C@@H](Cc1ccccc1)C[C@H](O)[C@H](Cc1ccc(-c2cnc3ccccc3c2)cc1)NC(=O)[C@@H](NC(=O)OC)C(C)(C)C)C(C)(C)C | – | – | – | – | – | – | 1 | 20 | 30 | 63 | 220 | 1850 |
| COC(=O)N[C@H](C(=O)N[C@@H](Cc1ccccc1)C[C@H](O)[C@H](Cc1ccc(-c2ccccc2)cc1)NC(=O)[C@@H](NC(=O)OC)C(C)(C)C)C(C)(C)C | 95 | 21 | 12 | 4 | – | – | – | – | – | – | – | – |
| COC(=O)N[C@H](C(=O)N[C@@H](Cc1ccccc1)C[C@H](O)[C@H](Cc1ccc(-c2cccc(CO)c2)cc1)NC(=O)[C@@H](NC(=O)OC)C(C)(C)C)C(C)(C)C | 92 | 1 | 1 | 21 | 52 | 4 | – | – | – | – | – | – |
| COC(=O)N[C@H](C(=O)N[C@@H](Cc1ccccc1)C[C@H](O)[C@H](Cc1ccc(-c2ccc(CO)cc2)cc1)NC(=O)[C@@H](NC(=O)OC)C(C)(C)C)C(C)(C)C | 18 | 2 | 2 | 5 | 45 | 2 | 0 | – | – | 0.3 | 10 | 10 |
| CNC(=O)c1ccc(-c2ccc(C[C@H](NC(=O)[C@@H](NC(=O)OC)C(C)(C)C)[C@@H](O)C[C@H](Cc3ccccc3)NC(=O)[C@@H](NC(=O)OC)C(C)(C)C)cc2)cc1 | 56 | 1 | 1 | 4 | 7 | 1 | – | – | – | – | – | – |
| CNC(=O)c1cccc(-c2ccc(C[C@H](NC(=O)[C@@H](NC(=O)OC)C(C)(C)C)[C@@H](O)C[C@H](Cc3ccccc3)NC(=O)[C@@H](NC(=O)OC)C(C)(C)C)cc2)c1 | 842 | 0.4 | 0.5 | 159 | – | – | – | – | – | – | – | – |
| COC(=O)N[C@H](C(=O)N[C@@H](Cc1ccccc1)C[C@H](O)[C@H](Cc1ccc(-c2ccc(C(C)=O)cc2)cc1)NC(=O)[C@@H](NC(=O)OC)C(C)(C)C)C(C)(C)C | 3 | 9 | 8 | 1 | 28 | 4 | 0 | – | – | 27 | 50 | 220 |
| COC(=O)N[C@H](C(=O)N[C@@H](Cc1ccccc1)C[C@H](O)[C@H](Cc1ccc(-c2ccc(OC)cc2)cc1)NC(=O)[C@@H](NC(=O)OC)C(C)(C)C)C(C)(C)C | 3 | 48 | 30 | 1 | 34 | 18 | 0 | – | – | 14 | 50 | 270 |
| COC(=O)N[C@H](C(=O)N[C@@H](Cc1ccccc1)C[C@H](O)[C@H](Cc1ccc(-c2ccc(O)cc2)cc1)NC(=O)[C@@H](NC(=O)OC)C(C)(C)C)C(C)(C)C | 71 | 3 | 3 | 13 | – | – | – | – | – | – | – | – |
| COC(=O)N[C@H](C(=O)N[C@@H](Cc1ccccc1)C[C@H](O)[C@H](Cc1ccc(-c2cccc(N)c2)cc1)NC(=O)[C@@H](NC(=O)OC)C(C)(C)C)C(C)(C)C | 20 | 3 | 3 | 5 | 9 | 1 | 1 | 100 | 20 | 5 | 100 | 70 |
| COC(=O)N[C@H](C(=O)N[C@@H](Cc1ccccc1)C[C@H](O)[C@H](Cc1ccc(-c2ccc(N)cc2)cc1)NC(=O)[C@@H](NC(=O)OC)C(C)(C)C)C(C)(C)C | 38 | 7 | 9 | 6 | 45 | 7 | – | – | – | – | – | – |
| COC(=O)N[C@H](C(=O)N[C@H](Cc1ccc(-c2ccccn2)cc1)C[C@H](O)[C@H](Cc1ccccc1)NC(=O)[C@@H](N1CCN(Cc2cccc(C(C)(C)O)n2)C1=O)C(C)(C)C)C(C)(C)C | – | 3 | 7 | – | 57 | 2 | – | – | – | – | – | – |
| Cc1cccc(C)c1OCC(=O)N[C@@H](Cc1ccccc1)[C@@H](O)C[C@H](Cc1ccccc1)NC(=O)[C@H](C(C)C)N1CCCNC1=O [LOPINAVIR] | – | 59 | 211 | – | 62 | 234 | – | – | – | – | – | – |
